Results as given in ChEMBL document CHEMBL2021788, “Cytotoxic cardiac glycosides and other compounds from Asclepias syriaca” (J Nat Prod, 2012).

Columns and labels:
[1] = Cytotoxicity against human Hs578Bst cells after 72 hrs by CellTiter-Glo assay; type: cell-based
In short: (§1)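 Breast lines (normal Hs578Bst; cancer Hs578T, T47D, Sk-Br-3, MCF-7) seeded at 3000 cells/well in 384-well plates, attached overnight. Compound dispensed acoustically at 14 concentrations spanning 0.002−40 μM, 72 h incubation. Viability by CellTiter-Glo luminescence read after 2 min shaking and 15 min stabilization. Triplicate dose−response curves, data normalized to median, IC50 from curve fit.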

T47D = test: Cytotoxicity against human T47D cells after 72 hrs by CellTiter-Glo assay; type: functional, cell-based; in short: as §1
MCF7 = test: Cytotoxicity against human MCF7 cells after 72 hrs by CellTiter-Glo assay; type: functional, cell-based; details: MCF7, 72 h; in short: as §1
[2] = Cytotoxicity against human Hs578Bst cells at 40 uM after 72 hrs by CellTiter-Glo assay relative to untreated control; type: cell-based
In short: (§2)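 Hs578T or Hs578Bst cells plated at 3000/well in 384-well format, grown overnight, then exposed to 40 μM (top of a 14-point 0.002−40 μM series) for 72 h. CellTiter-Glo luminescence after 2 min shaking plus 15 min stabilization; viability given as percent of control, n = 3, ± SD.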

Hs-578T [3] = test: Cytotoxicity against human Hs578T cells after 72 hrs by CellTiter-Glo assay; type: functional, cell-based; in short: as §1
Hs-578T [4] = test: Cytotoxicity against human Hs578T cells at 40 uM after 72 hrs by CellTiter-Glo assay relative to untreated control; type: functional, cell-based; in short: as §2
SK-BR-3 = test: Cytotoxicity against human SK-BR-3 cells after 72 hrs by CellTiter-Glo assay; type: functional, cell-based; details: SK-BR-3, 72 h; in short: as §1

C[C@H]1O[C@@H](O[C@H]2CC[C@@]3(C)[C@@H](CC[C@@H]4[C@@H]3CC[C@]3(C)[C@](O)(C5=CC(=O)OC5)CC[C@]43O)C2)[C@H](O)[C@H](O)[C@@H]1O[C@@H]1O[C@H](CO)[C@@H](O)[C@H](O)[C@H]1O
IC50 [1]: 14.2 µM
IC50 (T47D): > 40 µM
IC50 (MCF7): > 40 µM
% toxicity [2]: 38.2%
IC50 (Hs-578T [3]): > 40 µM
% toxicity (Hs-578T [4]): 56%
IC50 (SK-BR-3): > 40 µM

C[C@H]1O[C@@H](O[C@H]2CC[C@@]3(C)[C@@H](CC[C@@H]4[C@@H]3CC[C@]3(C)[C@@H](C5=CC(=O)OC5)CC[C@]43O)C2)[C@H](O)[C@H](O)[C@@H]1O[C@@H]1O[C@H](CO)[C@@H](O)[C@H](O)[C@H]1O
IC50 [1]: 0.043 µM
IC50 (T47D): 1.76 µM
IC50 (MCF7): 5.3 µM
% toxicity [2]: 51.7%
IC50 (Hs-578T [3]): 0.593 µM
% toxicity (Hs-578T [4]): 91.5%
IC50 (SK-BR-3): 2.52 µM

O=c1c(O[C@@H]2OC[C@@H](O)[C@H](O)[C@H]2O[C@@H]2O[C@H](CO)[C@H](O)[C@H](O)[C@H]2O)c(-c2ccc(O)cc2)oc2cc(O)cc(O)c12
IC50 [1]: > 40 µM
IC50 (T47D): > 40 µM
IC50 (MCF7): > 40 µM
% toxicity [2]: 13.9%
IC50 (Hs-578T [3]): > 40 µM
% toxicity (Hs-578T [4]): 32.7%
IC50 (SK-BR-3): > 40 µM

C[C@]12CC[C@H](O[C@@H]3O[C@H](CO)[C@@H](O)[C@H](O)[C@H]3O)C[C@@H]1CC[C@@H]1[C@@H]2CC[C@]2(C)[C@@H](C3=CC(=O)OC3)CC[C@]12O [DESGLUCOUZARIN]
IC50 [1]: 1.05 µM
IC50 (T47D): 11.7 µM
IC50 (MCF7): 17 µM
% toxicity [2]: 51.6%
IC50 (Hs-578T [3]): 6.28 µM
% toxicity (Hs-578T [4]): 85.5%
IC50 (SK-BR-3): 18.1 µM

C[C@]12CC[C@H](O)C[C@H]1CC[C@@H]1[C@@H]2CC[C@]2(C)[C@@H](C3=CC(=O)OC3)CC[C@]12O [DIGITOXIGENIN]
IC50 [1]: 0.15 µM
IC50 (T47D): 2.53 µM
IC50 (MCF7): 9.1 µM
% toxicity [2]: 49.8%
IC50 (Hs-578T [3]): 1.02 µM
% toxicity (Hs-578T [4]): 92.3%
IC50 (SK-BR-3): 4.42 µM

C[C@H]1O[C@@H](O[C@H]2[C@@H](O)C[C@H](O[C@H]3[C@@H](O)C[C@H](O[C@H]4CC[C@@]5(C)[C@H](CC[C@@H]6[C@@H]5C[C@@H](O)[C@]5(C)[C@@H](C7=CC(=O)OC7)CC[C@]65O)C4)O[C@@H]3C)O[C@@H]2C)C[C@H](O)[C@@H]1O [DIGOXIN]
IC50 [1]: 0.04 µM
IC50 (T47D): 0.66 µM
IC50 (MCF7): 4.7 µM
% toxicity [2]: 47.7%
IC50 (Hs-578T [3]): 0.251 µM
% toxicity (Hs-578T [4]): 93.5%
IC50 (SK-BR-3): 1.08 µM

COc1cccc2c1C(=O)c1c(O)c3c(c(O)c1C2=O)C[C@@](O)(C(=O)CO)C[C@@H]3O[C@H]1C[C@H](N)[C@H](O)[C@H](C)O1 [DOXORUBICIN]
IC50 [1]: 0.18 µM
IC50 (T47D): 1.9 µM
IC50 (MCF7): 1.54 µM
% toxicity [2]: 64.3%
IC50 (Hs-578T [3]): 0.546 µM
% toxicity (Hs-578T [4]): 98.3%
IC50 (SK-BR-3): 0.21 µM

C[C@@H]1O[C@@H](O[C@H]2C[C@@H](O)[C@]3(CO)[C@H]4[C@H](O)C[C@]5(C)[C@@H](C6=CC(=O)OC6)CC[C@]5(O)[C@@H]4CC[C@]3(O)C2)[C@H](O)[C@H](O)[C@H]1O [OUABAIN]
IC50 [1]: 0.006 µM
IC50 (T47D): 0.385 µM
IC50 (MCF7): 10.6 µM
% toxicity [2]: 55.8%
IC50 (Hs-578T [3]): 0.11 µM
% toxicity (Hs-578T [4]): 93%
IC50 (SK-BR-3): 0.403 µM

C[C@]12CC[C@H](O[C@@H]3O[C@H](CO[C@@H]4O[C@H](CO)[C@@H](O)[C@H](O)[C@H]4O)[C@@H](O)[C@H](O)[C@H]3O)C[C@@H]1CC[C@@H]1[C@@H]2CC[C@]2(C)[C@@H](C3=CC(=O)OC3)CC[C@]12O [UZARIN]
IC50 [1]: 0.76 µM
IC50 (T47D): 9.5 µM
IC50 (MCF7): 11.6 µM
% toxicity [2]: 54.7%
IC50 (Hs-578T [3]): 4.58 µM
% toxicity (Hs-578T [4]): 84%
IC50 (SK-BR-3): 19.4 µM
